Data taken from ChEMBL document CHEMBL1138056, “Potent benzimidazole sulfonamide protein tyrosine phosphatase 1B inhibitors containing the heterocyclic (S)-isothiazolidinone phosphotyrosine mimetic” (J Med Chem, 2006).

How the values were obtained:
[1] = Permeability across Caco-2 cell membrane; assay type: ADME, cell-based; settings: human, read-out: permeability
[2] = target: T1, Tyrosine-protein phosphatase non-receptor type 1 (Homo sapiens) (UniProt P18031); assay: Increase in phosphorylation level of human insulin receptor transfected in HEK293 cells at 80 uM; assay type: functional, cell-based
T1 sequence (whole entry): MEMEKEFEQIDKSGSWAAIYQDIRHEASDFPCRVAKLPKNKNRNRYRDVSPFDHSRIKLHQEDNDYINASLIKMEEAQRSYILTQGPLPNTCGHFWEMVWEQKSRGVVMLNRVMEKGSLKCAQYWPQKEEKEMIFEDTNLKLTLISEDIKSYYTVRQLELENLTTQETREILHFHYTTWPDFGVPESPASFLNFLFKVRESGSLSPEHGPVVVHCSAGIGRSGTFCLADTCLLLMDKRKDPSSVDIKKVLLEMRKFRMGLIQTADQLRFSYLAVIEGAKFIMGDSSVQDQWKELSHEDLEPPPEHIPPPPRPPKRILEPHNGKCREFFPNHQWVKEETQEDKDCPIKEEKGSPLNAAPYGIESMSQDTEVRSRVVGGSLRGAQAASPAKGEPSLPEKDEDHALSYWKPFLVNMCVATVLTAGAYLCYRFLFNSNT
How it was run: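 HEK293-MSR cells cotransfected with full-length human PTP1B and insulin receptor plasmids, attached 24 h, then treated 16 h in serum-free DMEM (0.4% DMSO final). Lysed on ice; IR phosphorylated at Y1162/Y1163 measured by ELISA and normalized to total protein (BCA). Expressed as fold shift; averages of triplicates from the same day.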

[3] = target: T2, Tyrosine-protein phosphatase non-receptor type 1 (Homo sapiens, UniProt P18031); assay: Inhibition of PTP1B by pNPP assay
T2 sequence (P18031 whole entry): T1 sequence (whole entry)

| Compound | Papp [1] | Activity [2] | IC50 [3] |
| --- | --- | --- | --- |
| Cc1cc(C[C@H](NS(=O)(=O)c2ccccc2)c2nc3ccccc3[nH]2)ccc1[C@@H]1CC(=O)[N-]S1(=O)=O.[Na+] | 0.4 ×10⁻⁶ cm/s | 2.8 |  |
| O=C1CC(c2ccc(CC(NS(=O)(=O)c3ccc(C(F)(F)F)cc3)c3nc4ccccc4[nH]3)cc2)S(=O)(=O)N1 (stereo not given) |  |  | 51 nM |
| O=C1CC(c2ccc(CC(NS(=O)(=O)c3c(Cl)cccc3Cl)c3nc4ccccc4[nH]3)cc2)S(=O)(=O)N1 (stereo not given) |  |  | 460 nM |
| O=C1CC(c2ccc(CC(NS(=O)(=O)c3cc(Cl)ccc3Cl)c3nc4ccccc4[nH]3)cc2)S(=O)(=O)N1 (stereo not given) |  |  | 160 nM |
| O=C1CC(c2ccc(C[C@H](NS(=O)(=O)c3ccccc3)c3nc4ccccc4[nH]3)cc2F)S(=O)(=O)[N-]1.[Na+] (stereo not given in full) | 0.2 ×10⁻⁶ cm/s | 1.6 | 18 nM |
| O=C1CC(c2ccc(CC(NS(=O)(=O)c3ccccc3Br)c3nc4ccccc4[nH]3)cc2)S(=O)(=O)N1 (stereo not given) |  |  | 170 nM |
| Cc1cc(C[C@H](NS(=O)(=O)c2ccc(Br)c(C(F)(F)F)c2)c2nc3ccccc3[nH]2)ccc1[C@@H]1CC(=O)[N-]S1(=O)=O.[Na+] | < 0.1 ×10⁻⁶ cm/s | 2 | 16 nM |
| Cc1ccc(S(=O)(=O)NC(Cc2ccc(C3CC(=O)NS3(=O)=O)cc2)c2nc3ccccc3[nH]2)cc1 (stereo not given) |  |  | 80 nM |
| COc1cccc(S(=O)(=O)NC(Cc2ccc(C3CC(=O)NS3(=O)=O)cc2)c2nc3ccccc3[nH]2)c1 (stereo not given) |  |  | 48 nM |
| O=C1CC(c2ccc(C[C@H](NS(=O)(=O)c3cccc(C(F)(F)F)c3)c3nc4cc(Cl)ccc4[nH]3)cc2F)S(=O)(=O)[N-]1.[Na+] (stereo not given in full) | 0.3 ×10⁻⁶ cm/s | 2.3 | 10 nM |
| CC(=O)N[C@@H](Cc1ccccc1)C(=O)N[C@@H](Cc1ccc([C@@H]2CC(=O)NS2(=O)=O)cc1)C(N)=O |  |  | 240 nM |
| O=C1CC(c2ccc(CC(NS(=O)(=O)c3ccc(-c4ccccc4)cc3)c3nc4cc(C(F)(F)F)ccc4[nH]3)cc2)S(=O)(=O)N1 (stereo not given) |  |  | 160 nM |
| Cc1cccc(S(=O)(=O)NC(Cc2ccc(C3CC(=O)NS3(=O)=O)cc2)c2nc3ccccc3[nH]2)c1 (stereo not given) |  |  | 85 nM |
| Cc1cc(C[C@H](NS(=O)(=O)c2ccccc2C#N)c2nc3ccccc3[nH]2)ccc1[C@@H]1CC(=O)[N-]S1(=O)=O.[Na+] | < 0.1 ×10⁻⁶ cm/s | 1.4 | 18 nM |
| O=C1CC(c2ccc(CC(NS(=O)(=O)c3ccccc3Cl)c3nc4ccccc4[nH]3)cc2)S(=O)(=O)N1 (stereo not given) |  |  | 160 nM |
| Cc1ccccc1S(=O)(=O)NC(Cc1ccc(C2CC(=O)NS2(=O)=O)cc1)c1nc2ccccc2[nH]1 (stereo not given) |  |  | 300 nM |
| O=C1CC(c2ccc(CC(NS(=O)(=O)c3cc(Cl)cc(Cl)c3)c3nc4ccccc4[nH]3)cc2)S(=O)(=O)N1 (stereo not given) |  |  | 51 nM |
| O=C1CC(c2ccc(CC(NS(=O)(=O)c3ccccc3C(F)(F)F)c3nc4ccccc4[nH]3)cc2)S(=O)(=O)N1 (stereo not given) |  |  | 130 nM |
| O=C1CC(c2ccc(CC(NS(=O)(=O)c3ccc(Cl)cc3)c3nc4ccccc4[nH]3)cc2)S(=O)(=O)N1 (stereo not given) |  |  | 110 nM |

| Compound | Papp [1] | Activity [2] | IC50 [3] |
| --- | --- | --- | --- |
| Cc1cc(C[C@H](NS(=O)(=O)c2cccc(Cl)c2)c2nc3ccccc3[nH]2)ccc1[C@@H]1CC(=O)[N-]S1(=O)=O.[Na+] | 0.2 ×10⁻⁶ cm/s | 1.9 | 76 nM |
| O=C1CC(c2ccc(CC(NS(=O)(=O)c3ccc(Br)cc3)c3nc4ccccc4[nH]3)cc2)S(=O)(=O)N1 (stereo not given) |  |  | 110 nM |
| CC(C)(C)c1cccc2[nH]c(C(Cc3ccc(C4CC(=O)NS4(=O)=O)cc3)NS(=O)(=O)c3ccc(-c4ccccc4)cc3)nc12 (stereo not given) |  |  | 460 nM |
| O=C1CC(c2ccc(CC(NS(=O)(=O)c3cccc(F)c3)c3nc4ccccc4[nH]3)cc2)S(=O)(=O)N1 (stereo not given) |  |  | 43 nM |
| O=C1CC(c2ccc(CC(NS(=O)(=O)c3ccc(-c4ccccc4)cc3)c3nc4cc(Cl)ccc4[nH]3)cc2)S(=O)(=O)N1 (stereo not given) |  |  | 140 nM |
| Cc1cccc2[nH]c(C(Cc3ccc(C4CC(=O)NS4(=O)=O)cc3)NS(=O)(=O)c3ccc(-c4ccccc4)cc3)nc12 (stereo not given) |  |  | 190 nM |
| O=C1CC(c2ccc(CC(NS(=O)(=O)c3ccc(-c4ccccc4)cc3)c3nc4c(O)cccc4[nH]3)cc2)S(=O)(=O)N1 (stereo not given) |  |  | 240 nM |
| O=C1CC(c2ccc(CC(NS(=O)(=O)c3cccc(Br)c3)c3nc4ccccc4[nH]3)cc2)S(=O)(=O)N1 (stereo not given) |  |  | 77 nM |
| O=C1CC(c2ccc(CC(NS(=O)(=O)c3cc(F)cc(F)c3)c3nc4ccccc4[nH]3)cc2)S(=O)(=O)N1 (stereo not given) |  |  | 72 nM |
| O=C1CC(c2ccc(CC(NS(=O)(=O)c3cccc(Cl)c3)c3nc4ccccc4[nH]3)cc2)S(=O)(=O)N1 (stereo not given) |  |  | 60 nM |
| O=C1CC(c2ccc(CC(NS(=O)(=O)c3ccc(F)cc3F)c3nc4ccccc4[nH]3)cc2)S(=O)(=O)N1 (stereo not given) |  |  | 110 nM |
| COc1ccc(S(=O)(=O)NC(Cc2ccc(C3CC(=O)NS3(=O)=O)cc2)c2nc3ccccc3[nH]2)cc1 (stereo not given) |  |  | 94 nM |
| O=C1CC(c2ccc(CC(NS(=O)(=O)c3ccc(-c4ccccc4)cc3)c3nc4ccccc4[nH]3)cc2)S(=O)(=O)N1 (stereo not given) |  |  | 80 nM |
| O=C1C[C@@H](c2ccc(C[C@H](NS(=O)(=O)c3ccccc3)c3nc4ccccc4[nH]3)cc2Cl)S(=O)(=O)[N-]1.[Na+] | < 0.1 ×10⁻⁶ cm/s | 1 | 50 nM |
| O=C1CC(c2ccc(CC(NS(=O)(=O)c3cccc(Cl)c3Cl)c3nc4ccccc4[nH]3)cc2)S(=O)(=O)N1 (stereo not given) |  |  | 240 nM |
| O=C1CC(c2ccc(CC(NS(=O)(=O)c3ccc(F)cc3)c3nc4ccccc4[nH]3)cc2)S(=O)(=O)N1 (stereo not given) |  |  | 80 nM |
| O=C1CC(c2ccc(CC(NS(=O)(=O)c3c(F)cccc3F)c3nc4ccccc4[nH]3)cc2)S(=O)(=O)N1 (stereo not given) |  |  | 160 nM |
| O=C1CC(c2ccc(CC(NS(=O)(=O)c3ccc(F)c(F)c3)c3nc4ccccc4[nH]3)cc2)S(=O)(=O)N1 (stereo not given) |  |  | 110 nM |
| Cc1ccc2[nH]c(C(Cc3ccc(C4CC(=O)NS4(=O)=O)cc3)NS(=O)(=O)c3ccc(-c4ccccc4)cc3)nc2c1 (stereo not given) |  |  | 140 nM |

| Compound | Papp [1] | Activity [2] | IC50 [3] |
| --- | --- | --- | --- |
| O=C(CCc1ccccc1)N[C@@H](Cc1ccc([C@@H]2CC(=O)NS2(=O)=O)cc1)c1nc2ccccc2[nH]1 |  |  | 600 nM |
| O=C1CC(c2ccc(CC(NS(=O)(=O)c3ccccc3F)c3nc4ccccc4[nH]3)cc2)S(=O)(=O)N1 (stereo not given) |  |  | 120 nM |
| Cc1cc(C[C@H](NS(=O)(=O)c2ccccc2)c2nc3ccccc3[nH]2)ccc1[C@H]1CC(=O)NS1(=O)=O |  | 1 |  |
| O=C1CC(c2ccc(CC(NS(=O)(=O)c3ccc(Cl)c(Cl)c3)c3nc4ccccc4[nH]3)cc2)S(=O)(=O)N1 (stereo not given) |  |  | 79 nM |
| N#Cc1ccccc1S(=O)(=O)NC(Cc1ccc(C2CC(=O)NS2(=O)=O)cc1)c1nc2ccccc2[nH]1 (stereo not given) |  |  | 45 nM |
| CC(=O)N[C@@H](Cc1ccc([C@@H]2CC(=O)NS2(=O)=O)cc1)c1nc2ccccc2[nH]1 |  |  | 940 nM |
| O=C1C[C@@H](c2ccc(C[C@H](NS(=O)(=O)c3ccccc3)c3nc4ccccc4[nH]3)cc2)S(=O)(=O)[N-]1.[Na+] | 0.4 ×10⁻⁶ cm/s | 1 | 32 nM |
| COc1ccc2[nH]c(C(Cc3ccc(C4CC(=O)NS4(=O)=O)cc3)NS(=O)(=O)c3ccc(-c4ccccc4)cc3)nc2c1 (stereo not given) |  |  | 130 nM |
| O=C1CC(c2ccc(CC(NS(=O)(=O)c3ccc(Cl)cc3Cl)c3nc4ccccc4[nH]3)cc2)S(=O)(=O)N1 (stereo not given) |  |  | 280 nM |
| N#Cc1ccc2nc(C(Cc3ccc(C4CC(=O)NS4(=O)=O)cc3)NS(=O)(=O)c3ccc(-c4ccccc4)cc3)[nH]c2c1 (stereo not given) |  |  | 53 nM |
| O=C1C[C@@H](c2ccc(C[C@H](NS(=O)(=O)c3cccc(F)c3)c3nc4ccccc4[nH]3)cc2F)S(=O)(=O)[N-]1.[Na+] | < 0.1 ×10⁻⁶ cm/s | 1.1 | 15 nM |
| O=C1CC(c2ccc(CC(NS(=O)(=O)c3ccc(-c4ccccc4)cc3)c3nc4cc(F)ccc4[nH]3)cc2)S(=O)(=O)N1 (stereo not given) |  |  | 120 nM |
| CS(=O)(=O)N[C@@H](Cc1ccc([C@@H]2CC(=O)NS2(=O)=O)cc1)c1nc2ccccc2[nH]1 |  |  | 590 nM |
| N#Cc1ccc(S(=O)(=O)NC(Cc2ccc(C3CC(=O)NS3(=O)=O)cc2)c2nc3ccccc3[nH]2)cc1 (stereo not given) |  |  | 63 nM |
| COC(=O)c1ccc2[nH]c(C(Cc3ccc(C4CC(=O)NS4(=O)=O)cc3)NS(=O)(=O)c3ccc(-c4ccccc4)cc3)nc2c1 (stereo not given) |  |  | 150 nM |
| O=C1CC(c2ccc(C[C@H](NS(=O)(=O)c3ccccc3)c3nc4ccccc4[nH]3)cc2Br)S(=O)(=O)[N-]1.[Na+] (stereo not given in full) | < 0.1 ×10⁻⁶ cm/s | 0.7 | 340 nM |
| O=C1CC(c2ccc(CC(NS(=O)(=O)c3cccc(C(F)(F)F)c3)c3nc4ccccc4[nH]3)cc2)S(=O)(=O)N1 (stereo not given) |  |  | 67 nM |
| O=C1CC(c2ccc(CC(NS(=O)(=O)c3cc(F)ccc3F)c3nc4ccccc4[nH]3)cc2)S(=O)(=O)N1 (stereo not given) |  |  | 140 nM |
